ChEMBL document CHEMBL2150881, “JD-5006 and JD-5037: peripherally restricted (PR) cannabinoid-1 receptor blockers related to SLV-319 (Ibipinabant) as metabolic disorder therapeutics devoid of CNS liabilities” (Bioorg Med Chem Lett, 2012)

Legend:
Cannabinoid receptor 2 = Cannabinoid receptor 2 (Homo sapiens, UniProt P34972); test: Displacement of 3[H]ligand from recombinant human CB2 receptor
In short: (§1)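 Radioligand displacement from human recombinant CB1 and CB2 protein by a [³H] ligand. Initial screen at two concentrations in duplicate, with values >100 nM estimated. Percent inhibition read at 100 nM. IC₅₀ taken from four-point concentration curves run in duplicate.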

Cannabinoid receptor 1 [1] = biological target: T1, Cannabinoid receptor 1 (Homo sapiens, UniProt P21554); test: Displacement of 3[H]ligand from recombinant human CB1 receptor; in short: as §1
T1 sequence (P21554 whole entry): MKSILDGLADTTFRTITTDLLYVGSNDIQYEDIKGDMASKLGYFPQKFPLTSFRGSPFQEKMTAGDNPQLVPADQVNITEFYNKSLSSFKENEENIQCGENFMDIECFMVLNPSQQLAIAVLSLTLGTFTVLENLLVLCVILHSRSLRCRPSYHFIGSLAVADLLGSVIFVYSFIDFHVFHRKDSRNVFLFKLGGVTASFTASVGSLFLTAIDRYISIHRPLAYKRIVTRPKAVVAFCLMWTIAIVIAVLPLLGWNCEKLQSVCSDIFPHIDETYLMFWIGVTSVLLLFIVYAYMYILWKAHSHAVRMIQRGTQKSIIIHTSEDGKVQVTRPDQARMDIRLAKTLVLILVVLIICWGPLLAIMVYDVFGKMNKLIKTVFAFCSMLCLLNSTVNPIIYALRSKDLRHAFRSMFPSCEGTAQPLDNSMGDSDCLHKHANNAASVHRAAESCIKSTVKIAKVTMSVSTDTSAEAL

Cannabinoid receptor 1 [2] = biological target: T1, Cannabinoid receptor 1; test: Displacement of 3[H]ligand from recombinant human CB1 receptor at 100 nM; in short: as §1
[3] = Apparent permeability from apical to basolateral side in MDR expressing MDCK cells by LC-MS-MS analysis; format: ADME, cell-based, Canis lupus familiaris; conditions: dog, MDCK-MDR1
In short: (§2)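 Permeability measured across MDR-MDCK kidney cell monolayers, giving apparent permeability (Papp) in the apical-to-basolateral and basolateral-to-apical directions.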

[4] = Apparent permeability from basolateral to apical side in MDR expressing MDCK cells by LC-MS-MS analysis; format: ADME, cell-based, Canis lupus familiaris; conditions: dog, MDCK-MDR1; in short: as §2
[5] = Efflux ratio of permeability from […] in MDR expressing MDCK cells; format: ADME, cell-based, Canis lupus familiaris; conditions: dog, MDCK-MDR1
[6] = biological target: Cannabinoid receptor 1 (Mus musculus) (UniProt P47746); conditions: Cerebellum, 30 mg/kg
Chain of Cannabinoid receptor 1 (Mus musculus) (P47746 whole entry): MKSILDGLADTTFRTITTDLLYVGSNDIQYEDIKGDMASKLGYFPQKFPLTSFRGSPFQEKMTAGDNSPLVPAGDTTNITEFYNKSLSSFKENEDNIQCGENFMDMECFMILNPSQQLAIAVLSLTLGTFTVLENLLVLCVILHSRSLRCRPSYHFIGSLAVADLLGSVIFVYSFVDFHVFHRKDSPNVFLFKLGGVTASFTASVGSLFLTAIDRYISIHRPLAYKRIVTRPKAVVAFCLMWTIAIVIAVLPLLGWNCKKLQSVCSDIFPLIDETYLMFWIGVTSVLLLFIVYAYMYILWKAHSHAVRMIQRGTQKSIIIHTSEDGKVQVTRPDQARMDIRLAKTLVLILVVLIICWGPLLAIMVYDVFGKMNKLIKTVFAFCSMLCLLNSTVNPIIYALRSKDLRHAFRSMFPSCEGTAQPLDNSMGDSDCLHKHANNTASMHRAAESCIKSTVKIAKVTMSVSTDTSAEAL

Mus musculus [7] = test: In vivo receptor occupancy at CB1 receptor in mouse hippocampus assessed as inhibition of [3H]SR141716A binding at 3 mg/kg, po for 3 days measured after 1 hr post last dose; format: functional
In short: (§3)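 Chow-fed mice dosed orally once daily at 3 or 30 mg/kg for 3 consecutive days, killed 1 h after the last dose. [3H]SR141716A was given by lateral tail-vein injection 30 min before euthanasia. Hippocampus, cerebellum and brain stem (reference region) were scintillation-counted as DPM/mg. Binding potential = (receptor − reference)/reference. Occupancy (%) = 100 × (vehicle BP − drug BP)/vehicle BP. 5 animals per dose.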

Mus musculus [8] = test: In vivo receptor occupancy at CB1 receptor in mouse hippocampus assessed as inhibition of [3H]SR141716A binding at 30 mg/kg, po for 3 days measured after 1 hr post last dose; format: functional; in short: as §3
Mus musculus [9] = test: In vivo receptor occupancy at CB1 receptor in mouse cerebellum assessed as inhibition of [3H]SR141716A binding at 3 mg/kg, po for 3 days measured after 1 hr post last dose; format: functional; in short: as §3

Chain of Cannabinoid receptor 2 (P34972 whole entry): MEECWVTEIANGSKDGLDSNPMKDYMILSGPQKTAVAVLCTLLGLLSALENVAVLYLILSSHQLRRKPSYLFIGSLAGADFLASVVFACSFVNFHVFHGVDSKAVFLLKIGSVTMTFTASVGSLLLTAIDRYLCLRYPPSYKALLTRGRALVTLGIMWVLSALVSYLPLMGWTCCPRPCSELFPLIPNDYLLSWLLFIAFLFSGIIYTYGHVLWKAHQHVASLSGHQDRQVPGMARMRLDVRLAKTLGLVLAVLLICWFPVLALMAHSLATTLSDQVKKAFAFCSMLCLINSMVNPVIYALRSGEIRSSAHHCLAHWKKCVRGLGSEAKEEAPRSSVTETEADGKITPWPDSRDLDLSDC

Compound | IC50 (Cannabinoid receptor 2) [nM] | IC50 (Cannabinoid receptor 1 [1]) [nM] | further results
NC(=O)CN=C(NS(=O)(=O)c1ccc(O)cc1)N1CC(c2ccccc2)C(c2ccc(Cl)cc2)=N1 (configuration not stated) | 5000 | > 100 | –
COC(=O)CN/C(=N\S(=O)(=O)c1ccc(Cl)cc1)N1CC(c2ccccc2)C(c2ccc(Cl)cc2)=N1 (configuration not stated) | – | – | inhibition (Cannabinoid receptor 1 [2]): 88%
CN=C(NS(=O)(=O)c1ccc(C(=O)NO)cc1)N1CC(c2ccccc2)C(c2ccc(Cl)cc2)=N1 (racemic) | – | > 5000 | –
COc1ccc(S(=O)(=O)NC(=NCC(N)=O)N2CC(c3ccccc3)C(c3ccc(Cl)cc3)=N2)cc1 (configuration not stated) | > 5000 | 100 | –
NC(=O)[C@@H](O)CCN/C(=N\S(=O)(=O)c1ccc(Cl)cc1)N1CC(c2ccccc2)C(c2ccc(Cl)cc2)=N1 (some centres not stated) | > 5000 | 66 | –
COC(=O)[C@H](C)N/C(=N\S(=O)(=O)c1ccc(Cl)cc1)N1CC(c2ccccc2)C(c2ccc(Cl)cc2)=N1 (some centres not stated) | – | – | inhibition (Cannabinoid receptor 1 [2]): 96%
O=C(O)[C@@H](O)CCN=C(NS(=O)(=O)c1ccc(Cl)cc1)N1CC(c2ccccc2)C(c2ccc(Cl)cc2)=N1 (some centres not stated) | – | > 1000 | –
COc1ccc(S(=O)(=O)NC(=N[C@H](C(=O)NCC(N)=O)C(C)C)N2CC(c3ccccc3)C(c3ccc(Cl)cc3)=N2)cc1 (some centres not stated) | > 5000 | > 100 | –
COc1cccc(S(=O)(=O)/N=C(\N[C@H](C(N)=O)C(C)C)N2CC(c3ccccc3)C(c3ccc(Cl)cc3)=N2)c1 (some centres not stated) | > 1000 | 4 | –
CN=C(NS(=O)(=O)c1ccc(OCC(N)=O)cc1)N1CC(c2ccccc2)C(c2ccc(Cl)cc2)=N1 (racemic) | – | > 5000 | –
C[C@@H](O)[C@H](N/C(=N\S(=O)(=O)c1ccc(Cl)cc1)N1CC(c2ccccc2)C(c2ccc(Cl)cc2)=N1)C(=O)N[C@@H](CO)C(N)=O (some centres not stated) | > 1000 | 7 | –
CC(C)(N/C(=N\S(=O)(=O)c1ccc(Cl)cc1)N1CC(c2ccccc2)C(c2ccc(Cl)cc2)=N1)C(N)=O (racemic) | > 1000 | 8.5 | –
NC(=O)CN=C(NS(=O)(=O)c1ccc(Cl)cc1)N1CC(c2ccccc2)C(c2ccc(Cl)cc2)=N1 (single isomer, unassigned; enantiomer 2) | > 1000 | > 1000 | –
NC(=O)CCN=C(NS(=O)(=O)c1ccc(Cl)cc1)N1CC(c2ccccc2)C(c2ccc(Cl)cc2)=N1 (racemic) | > 5000 | 32 | Papp A→B [3]: 0.88 ×10⁻⁶ cm/s; Papp B→A [4]: 58 ×10⁻⁶ cm/s; efflux ratio [5]: 66
C[C@H](N=C(NS(=O)(=O)c1ccc(Cl)cc1)N1CC(c2ccccc2)C(c2ccc(Cl)cc2)=N1)C(=O)O (some centres not stated) | – | > 1000 | –
C[C@H](O)[C@@H](N=C(NS(=O)(=O)c1ccc(Cl)cc1)N1CC(c2ccccc2)C(c2ccc(Cl)cc2)=N1)C(N)=O (some centres not stated) | > 5000 | > 100 | –
C[C@H](N/C(=N\S(=O)(=O)c1ccc(Cl)cc1)N1CC(c2ccccc2)C(c2ccc(Cl)cc2)=N1)C(N)=O (some centres not stated) | > 1000 | 20 | Papp A→B [3]: 2.44 ×10⁻⁶ cm/s; Papp B→A [4]: 9.25 ×10⁻⁶ cm/s; efflux ratio [5]: 3.8
NC(=O)[C@@H](N/C(=N\S(=O)(=O)c1ccc(Cl)cc1)N1CC(c2ccccc2)C(c2ccc(Cl)cc2)=N1)C1CCC1 (some centres not stated) | > 1000 | 8.3 | –
COc1ccc(S(=O)(=O)/N=C(\N[C@@H](C)C(=O)N[C@@H](CO)C(N)=O)N2CC(c3ccccc3)C(c3ccc(Cl)cc3)=N2)cc1 (some centres not stated) | > 5000 | > 100 | –
C[C@H](N=C(NS(=O)(=O)c1ccc(Cl)cc1)N1CC(c2ccccc2)C(c2ccc(Cl)cc2)=N1)C(=O)N[C@@H](CO)C(N)=O (some centres not stated) | > 5000 | 8 | –
CC(C)[C@H](N/C(=N\S(=O)(=O)c1ccc(Cl)cc1)N1CC(c2ccccc2)C(c2ccc(Cl)cc2)=N1)C(=O)N[C@@H](C)C(N)=O (some centres not stated) | > 5000 | 100 | –
CN/C(=N\S(=O)(=O)c1ccc(NC(C)=O)cc1)N1CC(c2ccccc2)C(c2ccc(Cl)cc2)=N1 (racemic) | – | > 1000 | –
CCOC(=O)Nc1ccc(S(=O)(=O)NC(=NC)N2CC(c3ccccc3)C(c3ccc(Cl)cc3)=N2)cc1 (racemic) | – | 300 | –

Compound | IC50 (Cannabinoid receptor 2) [nM] | IC50 (Cannabinoid receptor 1 [1]) [nM] | further results
CN=C(NS(=O)(=O)c1ccc(OC)cc1)N1CC(c2ccccc2)C(c2ccc(Cl)cc2)=N1 (racemic) | – | 100 | –
O=C(O)CN=C(NS(=O)(=O)c1ccc(Cl)cc1)N1CC(c2ccccc2)C(c2ccc(Cl)cc2)=N1 (configuration not stated) | – | > 1000 | –
CC(C)(C)[C@H](N/C(=N\S(=O)(=O)c1ccc(Cl)cc1)N1CC(c2ccccc2)C(c2ccc(Cl)cc2)=N1)C(N)=O (some centres not stated) | > 5000 | 2 | Papp A→B [3]: 0.7 ×10⁻⁶ cm/s; Papp B→A [4]: < 0.1 ×10⁻⁶ cm/s
NC(=O)[C@H](CO)N=C(NS(=O)(=O)c1ccc(Cl)cc1)N1CC(c2ccccc2)C(c2ccc(Cl)cc2)=N1 (some centres not stated) | > 5000 | 13 | –
CC(C)[C@H](N/C(=N\S(=O)(=O)c1ccc(Cl)cc1)N1CC(c2ccccc2)C(c2ccc(Cl)cc2)=N1)C(=O)NCC(N)=O (some centres not stated) | > 1000 | > 100 | –
C[C@H](N/C(=N\S(=O)(=O)c1ccc(Cl)cc1)N1CC(c2ccccc2)C(c2ccc(Cl)cc2)=N1)C(=O)NCC(N)=O (some centres not stated) | > 1000 | 10 | –
CC(CN/C(=N\S(=O)(=O)c1ccc(Cl)cc1)N1CC(c2ccccc2)C(c2ccc(Cl)cc2)=N1)C(N)=O (racemic) | > 1000 | 26 | –
CC(C)[C@H](N/C(=N\S(=O)(=O)c1ccc(Cl)cc1)N1C[C@@H](c2ccccc2)C(c2ccc(Cl)cc2)=N1)C(N)=O | – | > 1000 | –
C[C@H](NC(=O)[C@H](C)N/C(=N\S(=O)(=O)c1ccc(Cl)cc1)N1CC(c2ccccc2)C(c2ccc(Cl)cc2)=N1)C(N)=O (some centres not stated) | > 5000 | 27 | Papp A→B [3]: 0.3 ×10⁻⁶ cm/s
NC(=O)CN/C(=N\S(=O)(=O)c1ccc(Cl)cc1)N1CC(c2ccccc2)C(c2ccc(Cl)cc2)=N1 (single isomer, unassigned; enantiomer 1) | – | – | Occ [6]: 0%
CN=C(NS(=O)(=O)c1ccc(OCC(=O)O)cc1)N1CC(c2ccccc2)C(c2ccc(Cl)cc2)=N1 (racemic) | – | > 5000 | –
CN/C(=N\S(=O)(=O)c1ccc(C(N)=O)cc1)N1CC(c2ccccc2)C(c2ccc(Cl)cc2)=N1 (racemic) | – | > 5000 | –
C[C@H](N/C(=N\S(=O)(=O)c1ccc(O)cc1)N1CC(c2ccccc2)C(c2ccc(Cl)cc2)=N1)C(N)=O (some centres not stated) | > 5000 | > 500 | –
CC(C)[C@H](N/C(=N\S(=O)(=O)c1ccc(Cl)cc1)N1C[C@H](c2ccccc2)C(c2ccc(Cl)cc2)=N1)C(N)=O | > 1000 | 0.5 | Occ (Mus musculus [7]): 10%; Occ (Mus musculus [8]): 0%; Occ [6]: 0%; Occ (Mus musculus [9]): 0%
CN/C(=N\S(=O)(=O)c1ccc(C(=O)O)cc1)N1CC(c2ccccc2)C(c2ccc(Cl)cc2)=N1 (racemic) | – | > 5000 | –
NC(=O)[C@H](Cc1ccccc1)N/C(=N\S(=O)(=O)c1ccc(Cl)cc1)N1CC(c2ccccc2)C(c2ccc(Cl)cc2)=N1 (some centres not stated) | – | – | inhibition (Cannabinoid receptor 1 [2]): 61%
CCOC(=O)c1ccc(S(=O)(=O)NC(=NC)N2CC(c3ccccc3)C(c3ccc(Cl)cc3)=N2)cc1 (racemic) | – | 100 | –
COc1ccc(S(=O)(=O)NC(=N[C@@H](C)C(N)=O)N2CC(c3ccccc3)C(c3ccc(Cl)cc3)=N2)cc1 (some centres not stated) | > 5000 | 70 | –
NC(=O)[C@H](Cc1ccccc1)N=C(NS(=O)(=O)c1ccc(Cl)cc1)N1CC(c2ccccc2)C(c2ccc(Cl)cc2)=N1 (some centres not stated) | > 5000 | – | –
NC(=O)C[C@H](N=C(NS(=O)(=O)c1ccc(Cl)cc1)N1CC(c2ccccc2)C(c2ccc(Cl)cc2)=N1)C(N)=O (some centres not stated) | > 5000 | > 100 | –
CCOC(=O)[C@@H](O)CCN/C(=N\S(=O)(=O)c1ccc(Cl)cc1)N1CC(c2ccccc2)C(c2ccc(Cl)cc2)=N1 (some centres not stated) | – | – | inhibition (Cannabinoid receptor 1 [2]): 53%
C[C@@H](O)[C@H](N/C(=N/S(=O)(=O)c1ccc(Cl)cc1)N1CC(c2ccccc2)C(c2ccc(Cl)cc2)=N1)C(N)=O (some centres not stated) | > 5000 | 7 | Papp A→B [3]: < 0.9 ×10⁻⁶ cm/s; Papp B→A [4]: 18.6 ×10⁻⁶ cm/s; efflux ratio [5]: > 20
